Laboratory results reported in ChEMBL document CHEMBL1146146, “Redesign of aminoglycosides for treatment of human genetic diseases caused by premature stop mutations” (2006).

How the values were obtained:
[1] = test system: Protocadherin-15 (Homo sapiens), Q96QU1 [R3X]; assay: Effect on human PCDH15 R3X mutation translation level at 80 ug/ml
Summary of the method: (§1)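 In vitro transcription-translation of a reporter plasmid carrying the PCDH15 R3X nonsense mutation (premature UGA C stop), with [35S]methionine and a range of drug concentrations. Products were resolved by SDS-PAGE and quantified by PhosphorImager. Suppression is the 35-kDa product as a share of total (35 + 25 kDa) protein. Translation level is total protein at each concentration relative to the drug-free reaction. Values are means of ≥3 independent experiments; sulfate salts were tested.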

Escherichia coli [2] = assay: Antibacterial activity against Escherichia coli ATCC 25922 at 80 ug/ml; format: functional
[3] = test system: Protocadherin-15 (Homo sapiens), Q96QU1 [R3X]; assay: Suppression of human PCDH15 R3X mutation at 80 ug/ml; summary of the method: as §1
Bacillus subtilis [4] = assay: Antibacterial activity against Bacillus subtilis ATCC 6633 at 80 ug/ml; format: functional
Bacillus subtilis [5] = assay: Antibacterial activity against Bacillus subtilis ATCC 6633 at 40 ug/ml; format: functional
[6] = test system: Protocadherin-15 (Homo sapiens), Q96QU1 [R3X]; assay: Effect on human PCDH15 R3X mutation translation level at 40 ug/ml
Summary of the method: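 Reporter plasmid carrying the PCDH15 R3X nonsense mutation (premature UGA C stop codon) is transcribed and translated in vitro with [35S]methionine and drug added. Products are resolved by SDS–PAGE and quantified by PhosphorImager. Translation level is total protein (35 + 25 kDa) at each drug concentration relative to total protein without drug. Values are means of at least three independent experiments.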

Escherichia coli [7] = assay: Antibacterial activity against Escherichia coli ATCC 25922 at 40 ug/ml; format: functional
[8] = test system: Protocadherin-15 (Homo sapiens), Q96QU1 [R3X]; assay: Suppression of human PCDH15 R3X mutation at 40 ug/ml
Summary of the method: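 The PCDH15 R3X (UGA C) reporter is coupled-transcribed and translated in vitro in the presence of [35S]methionine, then run on SDS–PAGE with PhosphorImager quantification. Suppression is the fraction of the 35-kDa read-through product out of total protein (35-kDa plus 25-kDa truncated product). Values are averages of at least three independent experiments.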

Escherichia coli [9] = assay: Antibacterial activity against Escherichia coli ATCC 25922 at 160 ug/ml; format: functional
[10] = test system: Protocadherin-15 (Homo sapiens), Q96QU1 [R3X]; assay: Suppression of human PCDH15 R3X mutation at 160 ug/ml; summary of the method: as §1
[11] = test system: Protocadherin-15 (Homo sapiens), Q96QU1 [R3X]; assay: Effect on human PCDH15 R3X mutation translation level at 160 ug/ml; summary of the method: as §1
Bacillus subtilis [12] = assay: Antibacterial activity against Bacillus subtilis ATCC 6633 at 160 ug/ml; format: functional
Escherichia coli [13] = assay: Antibacterial activity against Escherichia coli ATCC 25922 at 30 ug/ml; format: functional, organism-based
Bacillus subtilis [14] = assay: Antibacterial activity against Bacillus subtilis ATCC 6633 at 30 ug/ml; format: functional, organism-based
[15] = test system: Protocadherin-15 (Homo sapiens), Q96QU1 [R3X]; assay: Effect on human PCDH15 R3X mutation translation level at 30 ug/ml; summary of the method: as §1
Target sequence in this assay (Q96QU1 other isoform, or with tags, fused parts or gaps): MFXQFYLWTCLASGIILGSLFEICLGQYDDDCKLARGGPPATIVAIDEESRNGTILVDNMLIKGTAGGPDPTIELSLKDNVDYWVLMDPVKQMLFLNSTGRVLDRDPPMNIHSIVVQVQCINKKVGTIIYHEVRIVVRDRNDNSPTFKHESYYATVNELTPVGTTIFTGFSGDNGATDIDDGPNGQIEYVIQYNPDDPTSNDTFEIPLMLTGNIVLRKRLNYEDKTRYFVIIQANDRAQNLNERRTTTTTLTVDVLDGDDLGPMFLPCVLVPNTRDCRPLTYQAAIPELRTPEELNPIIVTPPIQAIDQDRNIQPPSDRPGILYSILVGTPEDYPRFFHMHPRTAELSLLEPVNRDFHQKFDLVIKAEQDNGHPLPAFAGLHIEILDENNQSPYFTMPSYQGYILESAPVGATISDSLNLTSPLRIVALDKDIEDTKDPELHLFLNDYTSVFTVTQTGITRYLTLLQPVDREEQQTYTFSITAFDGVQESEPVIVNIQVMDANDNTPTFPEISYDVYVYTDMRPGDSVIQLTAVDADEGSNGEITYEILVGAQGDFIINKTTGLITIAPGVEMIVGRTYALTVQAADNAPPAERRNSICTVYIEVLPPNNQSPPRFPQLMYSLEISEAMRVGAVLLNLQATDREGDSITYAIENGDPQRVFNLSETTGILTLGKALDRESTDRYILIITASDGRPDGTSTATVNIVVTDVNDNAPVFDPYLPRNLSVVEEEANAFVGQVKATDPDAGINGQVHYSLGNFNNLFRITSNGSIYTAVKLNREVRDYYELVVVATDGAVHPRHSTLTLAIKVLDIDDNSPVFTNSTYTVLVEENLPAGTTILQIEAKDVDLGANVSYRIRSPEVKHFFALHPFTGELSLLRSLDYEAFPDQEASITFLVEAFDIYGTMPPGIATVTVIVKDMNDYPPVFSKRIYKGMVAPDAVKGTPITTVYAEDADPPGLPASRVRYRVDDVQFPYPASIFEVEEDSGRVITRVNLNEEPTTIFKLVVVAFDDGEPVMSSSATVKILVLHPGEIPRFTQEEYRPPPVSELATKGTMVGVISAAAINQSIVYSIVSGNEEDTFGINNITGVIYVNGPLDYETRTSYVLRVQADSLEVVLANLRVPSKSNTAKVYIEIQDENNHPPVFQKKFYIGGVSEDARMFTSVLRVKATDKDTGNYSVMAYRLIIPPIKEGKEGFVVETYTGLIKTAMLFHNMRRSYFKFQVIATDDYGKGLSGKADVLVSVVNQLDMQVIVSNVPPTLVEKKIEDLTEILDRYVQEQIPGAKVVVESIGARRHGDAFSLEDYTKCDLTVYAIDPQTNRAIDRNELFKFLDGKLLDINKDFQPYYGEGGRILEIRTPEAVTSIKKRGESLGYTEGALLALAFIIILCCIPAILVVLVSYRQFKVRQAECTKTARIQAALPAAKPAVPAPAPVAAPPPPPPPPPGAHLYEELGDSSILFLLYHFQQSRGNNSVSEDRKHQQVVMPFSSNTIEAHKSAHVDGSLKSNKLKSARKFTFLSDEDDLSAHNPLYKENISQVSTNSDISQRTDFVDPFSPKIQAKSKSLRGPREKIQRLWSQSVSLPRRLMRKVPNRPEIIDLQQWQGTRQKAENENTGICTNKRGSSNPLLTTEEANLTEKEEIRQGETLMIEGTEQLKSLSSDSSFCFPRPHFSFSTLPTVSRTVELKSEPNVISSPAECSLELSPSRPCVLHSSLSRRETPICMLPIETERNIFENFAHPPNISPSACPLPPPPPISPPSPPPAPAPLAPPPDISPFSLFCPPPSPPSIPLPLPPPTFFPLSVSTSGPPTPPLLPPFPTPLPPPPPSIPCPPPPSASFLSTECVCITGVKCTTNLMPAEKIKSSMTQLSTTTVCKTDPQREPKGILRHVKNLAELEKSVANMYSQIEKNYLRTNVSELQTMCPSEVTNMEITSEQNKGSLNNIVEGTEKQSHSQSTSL

[16] = test system: Protocadherin-15 (Homo sapiens), Q96QU1 [R3X]; assay: Suppression of human PCDH15 R3X mutation at 30 ug/ml; summary of the method: as §1
Target sequence in this assay (Q96QU1 other isoform, or with tags, fused parts or gaps): as above

Compound	Activity [1] [%]	MIC (Escherichia coli [2]) [µg/mL]	Activity [3] [%]	MIC (Bacillus subtilis [4]) [µg/mL]	further results
N[C@H]1[C@@H](O[C@H]2[C@H](O[C@@H]3O[C@H](CO)[C@@H](O)[C@H]3O)[C@@H](O)[C@H](N)C[C@@H]2N)O[C@H](CO)[C@@H](O)[C@@H]1O.O=S(=O)(O)O	100	256	1.3	64	–
NC[C@@H]1O[C@H](O[C@H]2[C@@H](O)[C@H](O[C@@H]3[C@@H](O)[C@H](N)C[C@H](N)[C@H]3O[C@H]3O[C@H](CO)[C@@H](O)[C@H](O)[C@H]3N)O[C@@H]2CO)[C@H](N)[C@@H](O)[C@@H]1O.O=S(=O)(O)O [PAROMOMYCIN SULFATE]	74	512	6.2	128	MIC (Bacillus subtilis [5]): 8 µg/mL; Activity [6]: 40%; MIC (Escherichia coli [7]): 12 µg/mL; Activity [8]: 49%
N[C@H]1[C@@H](O[C@H]2[C@H](O)[C@@H](O)[C@H](N)C[C@@H]2N)O[C@H](CO)[C@@H](O)[C@@H]1OCO[C@@H]1[C@@H](N)[C@@H](O[C@H]2[C@H](O)[C@@H](O)[C@H](N)C[C@@H]2N)O[C@H](CO)[C@H]1O.O=S(=O)(O)O	22	96	< 1	48	–
N[C@H]1[C@@H](O[C@H]2[C@H](O)[C@@H](O)[C@H](N)C[C@@H]2N)O[C@H](CO)[C@@H](O)[C@@H]1O[C@@H]1O[C@H](CO)[C@@H](O)[C@H]1O.O=S(=O)(O)O	–	–	–	–	MIC (Escherichia coli [9]): > 512 µg/mL; Activity [10]: < 1%; Activity [11]: 82%; MIC (Bacillus subtilis [12]): > 512 µg/mL
N[C@H]1[C@@H](O[C@H]2[C@H](O)[C@@H](O)[C@H](N)C[C@@H]2N)O[C@H](CO)[C@@H](O)[C@H]1N.O=S(=O)(O)O	71	192	2	48	–
NC[C@H]1O[C@@H](O[C@@H]2[C@@H](O)[C@H](N)C[C@H](N)[C@H]2O[C@H]2O[C@H](CO)[C@@H](O)[C@H](O)[C@H]2N)[C@H](O)[C@@H]1O.O=S(=O)(O)O	72	> 512	21	48	–
NC[C@@H]1O[C@H](O[C@@H]2[C@@H](O)[C@H](O[C@H]3O[C@H](CO)[C@@H](O)[C@H](O)[C@H]3N)[C@@H](N)C[C@H]2N)[C@@H](O)[C@H]1O.O=S(=O)(O)O	75	> 512	4.4	192	–
N[C@H]1[C@@H](O[C@H]2[C@H](O)[C@@H](O)[C@H](N)C[C@@H]2N)O[C@H](CO)[C@@H](O)[C@@H]1O.O=S(=O)(O)O [PAROMAMINE SULFATE]	74	512	6.2	128	–
N[C@H]1[C@@H](O[C@H]2[C@H](O)[C@@H](O[C@H]3O[C@@H](CO)[C@H](O)[C@@H]3O)[C@H](N)C[C@@H]2N)O[C@H](CO)[C@@H](O)[C@@H]1O.O=S(=O)(O)O	74	256	1.5	96	–
NC[C@H]1O[C@@H](O[C@@H]2[C@@H](N)[C@@H](O[C@H]3[C@H](O)[C@@H](O)[C@H](N)C[C@@H]3N)O[C@H](CO)[C@H]2O)[C@H](O)[C@@H]1O.O=S(=O)(O)O	98	192	2.9	48	–
GENTAMICIN SULFATE	–	–	–	–	MIC (Escherichia coli [13]): 4 µg/mL; MIC (Bacillus subtilis [14]): < 0.5 µg/mL; Activity [15]: 40%; Activity [16]: 49%
